Measurements taken from the array DNA melting data of Ke et al. (doi:10.1101/2024.01.08.574731).

Assays:
[1] = folding enthalpy; higher = less favourable; fluorescence melt of hairpins on a sequencing array, two-state fit; details: sodium 0.088 M
Outline: (§1)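 Melting temperature and folding enthalpy were derived from bootstrapped two-state fits. The fitted temperatures were raised by 9.35 °C to agree with UV melts, and four replicates were combined by inverse variance. The underlying data were Cy3 fluorescence images of library hairpins, with annealed Cy3 and quencher oligos, on a sequenced MiSeq flow cell in 50 mM Na-HEPES pH 8.0, 25 mM NaCl, taken in 2.5 °C steps up to 60 °C, normalised to pre-quench Cy3 and to control constructs.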

[2] = melting temperature; fluorescence melt of hairpins on a sequencing array, two-state fit, raised by 9.35 °C to match UV melts; details: sodium 0.088 M
Outline: as §1

| Sequence | folding enthalpy [1] [kcal/mol] | Tm [2] [°C] |
| --- | --- | --- |
| GATCACTGGTGTGATC ((((((....)))))) | -36.7 | 58 |
| GATCACTTATGTGATC ((((((....)))))) | -37.5 | 56.7 |
| GATCACTTCCGTGATC ((((((....)))))) | -35.8 | 56.5 |
| GATCACTTGAGTGATC ((((((....)))))) | -42.4 | 56.1 |
| GATCAGAAAGCTGATC ((((((....)))))) | -31.6 | 43 |
| GATCAGAACCTGATC ((((((...)))))) | -36.2 | 46.7 |
| GATCAGAAGTCTGATC ((((((....)))))) | -30 | 49 |
| GATCAGACCCTGATC ((((((...)))))) | -33.4 | 47.7 |
| GATCAGACCTCTGATC ((((((....)))))) | -40.6 | 48.4 |
| GATCAGACGAAAGTCATC (((..(((....)))))) | -9.11 | 23.3 |
| GATCAGAGCGCTGATC ((((((....)))))) | -27.4 | 49.1 |
| GATCAGAGGCCTGATC ((((((....)))))) | -34.6 | 48.5 |
| GATCAGAGGCTGATC ((((((...)))))) | -32.9 | 48.7 |
| GATCAGATACCTGATC ((((((....)))))) | -36.7 | 48 |
| GATCAGATATCTGATC ((((((....)))))) | -47.9 | 50.3 |
| GATCAGATCCTGATC ((((((...)))))) | -37 | 48.2 |
| GATCAGATCGCTGATC ((((((....)))))) | -28.2 | 48.9 |
| GATCAGATTACTGATC ((((((....)))))) | -30.3 | 50 |
| GATCAGCAAACTGATC ((((((....)))))) | -32 | 48.2 |
| GATCAGCAACCTGATC ((((((....)))))) | -33 | 46.2 |
| GATCAGCAAGCTGATC ((((((....)))))) | -33 | 58.7 |
| GATCAGCACGCTGATC ((((((....)))))) | -42.1 | 62.3 |
| GATCAGCATCCTGATC ((((((....)))))) | -32.5 | 48 |
| GATCAGCCACTGATC ((((((...)))))) | -32 | 48.6 |

| Sequence | folding enthalpy [1] [kcal/mol] | Tm [2] [°C] |
| --- | --- | --- |
| GATCAGCCCACTGATC ((((((....)))))) | -37.6 | 51.6 |
| GATCAGCCCCTGATC ((((((...)))))) | -36.2 | 49.2 |
| GATCAGCCTCTGATC ((((((...)))))) | -38.5 | 47.9 |
| GATCAGCCTGCTGATC ((((((....)))))) | -41.5 | 64.1 |
| GATCAGCGAACTGATC ((((((....)))))) | -34.4 | 49.3 |
| GATCAGCGACCTGATC ((((((....)))))) | -31.3 | 47.4 |
| GATCAGCGGCTGATC ((((((...)))))) | -51 | 50.7 |
| GATCAGCGTTCTGATC ((((((....)))))) | -37.3 | 49.8 |
| GATCAGCTACTGATC ((((((...)))))) | -35.2 | 49.1 |
| GATCAGCTAGCTGATC ((((((....)))))) | -48 | 62.1 |
| GATCAGCTCGCTGATC ((((((....)))))) | -57.4 | 62.9 |
| GATCAGGACACTGATC ((((((....)))))) | -45.4 | 56.7 |
| GATCAGGACGCTGATC ((((((....)))))) | -41.7 | 54.2 |
| GATCAGGACTCTGATC ((((((....)))))) | -40.6 | 55.6 |
| GATCAGGAGACTGATC ((((((....)))))) | -37.6 | 51.3 |
| GATCAGGAGTCTGATC ((((((....)))))) | -38.7 | 48.2 |
| GATCAGGCAACTGATC ((((((....)))))) | -37.6 | 60.6 |
| GATCAGGCCCTGATC ((((((...)))))) | -33.9 | 50.1 |
| GATCAGGCCGCTGATC ((((((....)))))) | -41.3 | 51.8 |
| GATCAGGCGACTGATC ((((((....)))))) | -36.8 | 56.4 |
| GATCAGGCGCTGATC ((((((...)))))) | -33.8 | 47.9 |
| GATCAGGGAAACCTGACC (.(((((....))))).) | -17.2 | 36.3 |
| GATCAGGGAAACCTGGTC ((.((((....)))).)) | -29.2 | 47.4 |
| GATCAGGGCTCTGATC ((((((....)))))) | -38.8 | 55.1 |

| Sequence | folding enthalpy [1] [kcal/mol] | Tm [2] [°C] |
| --- | --- | --- |
| GATCAGGGGACTGATC ((((((....)))))) | -32.5 | 53.8 |
| GATCAGGTAACTGATC ((((((....)))))) | -39.9 | 57.1 |
| GATCAGGTAGCTGATC ((((((....)))))) | -39.7 | 53.4 |
| GATCAGGTCCCTGATC ((((((....)))))) | -39 | 54.6 |
| GATCAGGTGCTGATC ((((((...)))))) | -39 | 48.6 |
| GATCAGTATTCTGATC ((((((....)))))) | -39.1 | 51 |
| GATCAGTCAACTGATC ((((((....)))))) | -37.6 | 50.9 |
| GATCAGTCCACTGATC ((((((....)))))) | -37.6 | 54.3 |
| GATCAGTCGTCTGATC ((((((....)))))) | -36.5 | 52.3 |
| GATCAGTCTCTGATC ((((((...)))))) | -40.3 | 50.7 |
| GATCAGTCTGCTGATC ((((((....)))))) | -41.6 | 52.7 |
| GATCAGTGACTGATC ((((((...)))))) | -26.2 | 48.7 |
| GATCAGTGCCTGATC ((((((...)))))) | -22.5 | 49 |
| GATCAGTGGCCTGATC ((((((....)))))) | -36 | 50.6 |
| GATCAGTGGTCTGATC ((((((....)))))) | -35.7 | 51.6 |
| GATCAGTGTCCTGATC ((((((....)))))) | -36.2 | 49.6 |
| GATCAGTGTCTGATC ((((((...)))))) | -34.8 | 50 |
| GATCAGTTCGCTGATC ((((((....)))))) | -44.9 | 54.1 |
| GATCAGTTTCCTGATC ((((((....)))))) | -35 | 50.9 |
| GATCAGTTTGCTGATC ((((((....)))))) | -44.1 | 53.8 |
| GATCATAAACATGATC ((((((....)))))) | -31 | 43.1 |
| GATCATAACATGATC ((((((...)))))) | -37 | 50.3 |
| GATCATAACTATGATC ((((((....)))))) | -35.8 | 48 |
| GATCATACATATGATC ((((((....)))))) | -40.7 | 47.7 |

| Sequence | folding enthalpy [1] [kcal/mol] | Tm [2] [°C] |
| --- | --- | --- |
| GATCATACGAATGATC ((((((....)))))) | -34.4 | 44.7 |
| GATCATACGATGATC ((((((...)))))) | -29.4 | 46.9 |
| GATCATACTAATGATC ((((((....)))))) | -34.9 | 46.8 |
| GATCATAGAGATGATC ((((((....)))))) | -30.1 | 44.5 |
| GATCATAGCATGATC ((((((...)))))) | -37 | 49.9 |
| GATCATATAATGATC ((((((...)))))) | -31.6 | 49 |
| GATCATATTTATGATC ((((((....)))))) | -41.2 | 50.3 |
| GATCATCAATATGATC ((((((....)))))) | -35 | 45 |
| GATCATCAGAATGATC ((((((....)))))) | -22.6 | 46.9 |
| GATCATCAGTATGATC ((((((....)))))) | -29.4 | 45.8 |
| GATCATCATGATGATC ((((((....)))))) | -38 | 53.8 |
| GATCATCCAATGATC ((((((...)))))) | -31.4 | 46.9 |
| GATCATCCCATGATC ((((((...)))))) | -38.4 | 50.4 |
| GATCATCCCGATGATC ((((((....)))))) | -51.9 | 52.1 |
| GATCATCCGGATGATC ((((((....)))))) | -52.5 | 54.8 |
| GATCATCGATATGATC ((((((....)))))) | -29.4 | 45.3 |
| GATCATCGCAATGATC ((((((....)))))) | -39.1 | 48.3 |
| GATCATCGGAATGATC ((((((....)))))) | -38.9 | 45.8 |
| GATCATCGTTATGATC ((((((....)))))) | -32.4 | 47.2 |
| GATCATCTAATGATC ((((((...)))))) | -34.5 | 47.2 |
| GATCATCTATATGATC ((((((....)))))) | -36.2 | 47.9 |
| GATCATCTCATGATC ((((((...)))))) | -37.7 | 50 |
| GATCATCTCCATGATC ((((((....)))))) | -32.9 | 46.8 |
| GATCATCTCGATGATC ((((((....)))))) | -50.6 | 54.6 |
